Laboratory results taken from ChEMBL document CHEMBL3877322, “Design, synthesis, molecular modeling and anti-hyperglycemic evaluation of novel quinoxaline derivatives as potential PPARγ and SUR agonists” (Bioorg Med Chem, 2017).

Tests used:
Rattus norvegicus [1] = assay: Antihyperglycemic activity in Swiss albino rat model of streptozotocin-induced hyperglycemia assessed as reduction in blood glucose level at 0.36 mg/kg, po measured after 3 hrs by glucometer relative to control; assay type: functional; parameters: scale not given: the % may be the effect or the level left
Procedure, shortened: (§1)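 Adult male Swiss albino rats (200-300 g) acclimatized 24 h, then given streptozotocin 60.00 mg/kg i.p. in 0.90% sodium citrate buffer pH 4.50. Those with glucose >250.00 mg/dl at 72 h were used, six per group. Single oral dose; diabetic controls received 1% gum acacia vehicle. Tail blood glucose read by glucometer at 0 and 3 h; % reduction calculated.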

[2] = Agonist activity at SUR in Wistar rat islets of pancreas assessed as induction of glucose-stimulated insulin secretion preincubated for 1 hr followed by glucose addition measured after 30 mins by sandwich ELISA
Procedure, shortened: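 Islets from fed male-unspecified Wistar rats (200-250 g), pilocarpine-pretreated i.p., isolated by collagenase, then cultured overnight at 16 mmol/l glucose in CMRL-1066 with L-glutamine, gentamycin and 10% FCS at 37°C. Exposed 1 h to compound in DMSO (5, 10, 15, 20 uM), washed in Ringer HEPES, then 30 min at 37°C with 16.7 mmol/l glucose. Insulin measured by rat insulin sandwich ELISA (A450); EC50 reported.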

Rattus norvegicus [3] = assay: Antihyperglycemic activity in Swiss albino rat model of streptozotocin-induced hyperglycemia assessed as reduction in blood glucose level at 20 mg/kg, po measured after 3 hrs by glucometer relative to control; assay type: functional; parameters: scale not given: the % may be the effect or the level left; procedure, shortened: as §1
[4] = molecular target: T1, Peroxisome proliferator-activated receptor gamma (Homo sapiens, UniProt P37231); assay: Displacement of fluormone-PPARgamma Green from recombinant human N-terminal GST-tagged PPARgamma-LBD by fluorescence polarization assay
T1 sequence (P37231 whole entry): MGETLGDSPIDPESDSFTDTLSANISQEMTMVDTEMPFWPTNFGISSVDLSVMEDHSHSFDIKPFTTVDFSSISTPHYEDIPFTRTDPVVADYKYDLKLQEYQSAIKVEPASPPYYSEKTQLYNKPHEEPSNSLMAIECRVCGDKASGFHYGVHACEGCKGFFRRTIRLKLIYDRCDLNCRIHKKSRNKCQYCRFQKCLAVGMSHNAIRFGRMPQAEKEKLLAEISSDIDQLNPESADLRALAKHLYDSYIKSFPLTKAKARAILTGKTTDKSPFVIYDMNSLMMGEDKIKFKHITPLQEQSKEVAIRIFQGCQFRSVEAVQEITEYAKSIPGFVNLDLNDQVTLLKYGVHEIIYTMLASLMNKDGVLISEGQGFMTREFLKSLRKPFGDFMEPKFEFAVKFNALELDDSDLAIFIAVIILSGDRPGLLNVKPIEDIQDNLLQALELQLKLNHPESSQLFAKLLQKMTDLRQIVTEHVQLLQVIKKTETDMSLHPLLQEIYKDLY

Row | SMILES | Activity (Rattus norvegicus [1]) | EC50 [2] | Activity (Rattus norvegicus [3]) | IC50 [4]
1 | CCC1=C(C)CN(C(=O)NCCc2ccc(S(=O)(=O)NC(=O)NC3CCC(C)CC3)cc2)C1=O (stereo unspecified) | 26.53% | 0.73 to 4 µM |  | 
2 | Cc1nc2ccccc2n(CC(=O)Nc2ccc(S(=O)(=O)NC(=O)Nc3ccccc3)cc2)c1=O |  |  | 25.15% | 
3 | O=C(CN1CC(=O)Nc2ccccc21)Nc1ccc(S(=O)(=O)NC(=S)NC2CCCCC2)cc1 |  |  | 13.08% | 
4 | Cc1nc2ccccc2n(CC(=O)Nc2ccc(S(=O)(=O)NC(=O)NC3CCCCC3)cc2)c1=O |  | 0.92 µM | 50.58% | 0.482 µM
5 | O=C(CN1CC(=O)Nc2ccccc21)Nc1ccc(S(=O)(=O)NC(=S)Nc2ccccc2)cc1 |  |  | 2.88% | 
6 | O=C1CN(C(=O)CNc2ccc(S(=O)(=O)NC(=O)Nc3ccccc3)cc2)c2ccccc2N1 |  |  | 22.01% | 
7 | Cc1nc2ccccc2n(CC(=O)Nc2ccc(S(=O)(=O)NC(=S)NC3CCCCC3)cc2)c1=O |  | 2.69 µM | 33.23% | 0.35 µM
8 | CCCCNC(=O)NS(=O)(=O)c1ccc(NCC(=O)N2CC(=O)Nc3ccccc32)cc1 |  | 1.95 µM | 40.55% | 1.32 µM
9 | CCCCNC(=S)NS(=O)(=O)c1ccc(NC(=O)Cn2c(=O)c(C)nc3ccccc32)cc1 |  | 2.82 µM | 43.84% | 0.369 µM
10 | O=C(CN1CC(=O)Nc2ccccc21)Nc1ccc(S(=O)(=O)NC(=O)NC2CCCCC2)cc1 |  | 1.54 µM | 39.81% | 1.15 µM
11 | O=C(CN1CC(=O)Nc2ccccc21)Nc1ccc(S(=O)(=O)NC(=O)Nc2ccccc2)cc1 |  |  | 21.89% | 
12 | CCCCNC(=O)NS(=O)(=O)c1ccc(NC(=O)Cn2c(=O)c(C)nc3ccccc32)cc1 |  | 0.98 µM | 40.55% | 0.491 µM
13 | CCCCNC(=S)NS(=O)(=O)c1ccc(NC(=O)CN2CC(=O)Nc3ccccc32)cc1 |  |  | 30.75% | 
14 | O=C1CN(C(=O)CNc2ccc(S(=O)(=O)NC(=O)NC3CCCCC3)cc2)c2ccccc2N1 |  | 1.89 µM | 49.62% | 1.14 µM
15 | Cc1nc2ccccc2n(CC(=O)Nc2ccc(S(=O)(=O)NC(=S)Nc3ccccc3)cc2)c1=O |  |  | 20.54% | 
16 | CCCCNC(=O)NS(=O)(=O)c1ccc(NC(=O)CN2CC(=O)Nc3ccccc32)cc1 |  | 1.69 µM | 45.1% | 1.29 µM
17 | Cc1ccc(NC(=S)NS(=O)(=O)c2ccc(CCNS(=O)(=O)c3ccccc3)cc2)cc1 |  | 100 µM |  | 
18 | COc1ccc(NC(=S)NS(=O)(=O)c2ccc(CCNS(=O)(=O)c3ccccc3)cc2)cc1 |  | 1000 µM |  | 
19 | O=S(=O)(NCCc1ccc(S(=O)(=O)NC(=S)Nc2ccc(Cl)cc2)cc1)c1ccc(Cl)cc1 |  | 33.3 µM |  | 
20 | COc1ccc(NC(=S)NS(=O)(=O)c2ccc(CCNS(=O)(=O)c3ccc(Cl)cc3)cc2)cc1 |  | 33.3 µM |  | 
21 | O=C(NC1CCCCC1)NS(=O)(=O)c1ccc(CCNS(=O)(=O)c2ccccc2)cc1 |  | 12.5 µM |  | 
22 | CC1CCC(NC(=O)NS(=O)(=O)c2ccc(CCNS(=O)(=O)c3ccc(Cl)cc3)cc2)CC1 (stereo unspecified) |  | 2.04 µM |  | 
23 | CC1CCC(NC(=O)NS(=O)(=O)c2ccc(CCNS(=O)(=O)c3ccc(Br)cc3)cc2)CC1 (stereo unspecified) |  | 1.6 µM |  | 
24 | CC1CCC(NC(=O)NS(=O)(=O)c2ccc(CCNS(=O)(=O)c3ccccc3)cc2)CC1 (stereo unspecified) |  | 3.4 µM |  | 
25 | O=C(NC1CCCCC1)NS(=O)(=O)c1ccc(CCNS(=O)(=O)c2ccc(Cl)cc2)cc1 |  | 3.1 µM |  | 
26 | O=C(NC1CCCCC1)NS(=O)(=O)c1ccc(CCNS(=O)(=O)c2ccc(Br)cc2)cc1 |  | 2.4 µM |  | 
27 | CC(=O)Nc1ccc(S(=O)(=O)NCCc2ccc(S(=O)(=O)NC(=O)NC3CCC(C)CC3)cc2)cc1C (stereo unspecified) |  | 7.14 µM |  | 
28 | CC(=O)Nc1ccc(S(=O)(=O)NCCc2ccc(S(=O)(=O)NC(=O)NC3CCC(C)CC3)cc2)cc1 (stereo unspecified) |  | 20 µM |  | 
29 | O=S(=O)(NCCc1ccc(S(=O)(=O)NC(=S)Nc2ccc(Cl)cc2)cc1)c1ccccc1 |  | 33.3 µM |  | 
